Tests used:
[1] = tested on: Human immunodeficiency virus 1; experiment: Antiviral activity against HIV-1 RES056 harboring reverse transcriptase K103N/Y181C double mutant infected in human MT4 cells assessed as inhibition of viral replication after 5 days by MTT assay; format: functional, organism-based; details: Human immunodeficiency virus 1, RES056, MT4, 120 h
[2] = tested on: Human immunodeficiency virus 1; experiment: Antiviral activity against wild-type HIV-1 3B infected in human MT4 cells assessed as inhibition of viral replication after 5 days by MTT assay; format: functional, organism-based; details: Human immunodeficiency virus 1, 3B, MT4, 120 h
MT4 = experiment: Cytotoxicity against human MT4 cells assessed as decrease in cell viability after 5 days by MTT assay; format: cell-based; details: mt4, 120 h
Summary of the method: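 Mock-infected MT-4 cells, exponentially growing, seeded with compound in culture medium without virus; run in parallel with the antiviral assay. Viability read spectrophotometrically by MTT reduction five days later.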

[3] = Selectivity index, ratio of CC50 for human MT4 cells to EC50 for wild-type HIV1 3B; format: toxicity; details: read-out: Ratio CC50/EC50
Summary of the method: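 Wild-type HIV-1 IIIB at 100–300 CCID50 added to MT-4 cells with compound, with mock-infected wells in parallel. MTT viability was read at day 5. […] SI = CC50/EC50.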

[4] = Selectivity index, ratio of CC50 for human MT4 cells to EC50 for HIV-1 RES056 harboring reverse transcriptase K103N/Y181C double mutant infected in human MT4 cells; format: toxicity, cell-based; details: read-out: Ratio CC50/EC50
Summary of the method: (§1)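 SI is CC₅₀ divided by EC₅₀, both by MTT after 5 days in MT-4 cells. CC₅₀ comes from mock-infected cultures run in parallel and is the concentration reducing their viability by 50%. EC₅₀ comes from cultures infected with the given mutant strain at 100–300 CCID₅₀.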

[5] = tested on: Human immunodeficiency virus 1; experiment: Resistance factor, ratio of EC50 for HIV1 harboring reverse transcriptase Y181C mutant to EC50 for wild-type HIV-1 3B; format: functional
Summary of the method: (§2)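 Resistance fold is EC₅₀ against the mutant strain divided by EC₅₀ against WT IIIB. Both EC₅₀ values come from the 5-day MTT protection assay in MT-4 cells infected with 100–300 CCID₅₀ of virus.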

[6] = tested on: Human immunodeficiency virus 1; experiment: Resistance factor, ratio of EC50 for HIV1 harboring reverse transcriptase L100I mutant to EC50 for wild-type HIV-1 3B; format: functional; summary of the method: as §2
[7] = Selectivity index, ratio of CC50 for human MT4 cells to EC50 for HIV1 harboring reverse transcriptase K103N mutant; format: toxicity; details: read-out: Ratio CC50/EC50; summary of the method: as §1
[8] = tested on: Human immunodeficiency virus 1; experiment: Antiviral activity against HIV1 harboring reverse transcriptase E138K mutant infected in human MT4 cells assessed as inhibition of viral replication after 5 days by MTT assay; format: functional, organism-based; details: Human immunodeficiency virus 1, MT4, 120 h
[9] = tested on: Human immunodeficiency virus 1; experiment: Antiviral activity against HIV1 harboring reverse transcriptase K103N mutant infected in human MT4 cells assessed as inhibition of viral replication after 5 days by MTT assay; format: functional, organism-based; details: Human immunodeficiency virus 1, MT4, 120 h
[10] = tested on: Human immunodeficiency virus 1; experiment: Resistance factor, ratio of EC50 for HIV1 harboring reverse transcriptase K103N mutant to EC50 for wild-type HIV-1 3B; format: functional; summary of the method: as §2
[11] = tested on: Human immunodeficiency virus 1; experiment: Antiviral activity against HIV1 harboring reverse transcriptase L100I mutant infected in human MT4 cells assessed as inhibition of viral replication after 5 days by MTT assay; format: functional, organism-based; details: Human immunodeficiency virus 1, MT4, 120 h
[12] = tested on: Human immunodeficiency virus 1; experiment: Resistance factor, ratio of EC50 for HIV1 harboring reverse transcriptase F227L/V106A mutant to EC50 for wild-type HIV-1 3B; format: functional; summary of the method: as §2
[13] = tested on: Human immunodeficiency virus 1; experiment: Resistance factor, ratio of EC50 for HIV1 harboring reverse transcriptase Y188L mutant to EC50 for wild-type HIV-1 3B; format: functional; summary of the method: as §2
[14] = tested on: Human immunodeficiency virus 1; experiment: Resistance factor, ratio of EC50 for HIV1 harboring reverse transcriptase E138K mutant to EC50 for wild-type HIV-1 3B; format: functional; summary of the method: as §2
[15] = Selectivity index, ratio of CC50 for human MT4 cells to EC50 for HIV1 harboring reverse transcriptase E138K mutant; format: toxicity; details: read-out: Ratio CC50/EC50; summary of the method: as §1
[16] = Selectivity index, ratio of CC50 for human MT4 cells to EC50 for HIV1 harboring reverse transcriptase L100I mutant; format: toxicity; details: read-out: Ratio CC50/EC50; summary of the method: as §1
[17] = tested on: Human immunodeficiency virus 1; experiment: Antiviral activity against HIV1 harboring reverse transcriptase Y188L mutant infected in human MT4 cells assessed as inhibition of viral replication after 5 days by MTT assay; format: functional, organism-based; details: Human immunodeficiency virus 1, MT4, 120 h
Summary of the method: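 MT-4 cells in exponential growth, resuspended into wells holding HIV-1 stock (IIIB, RES056 K103N/Y181C, F227L/V106A, L100I, K103N, E138K, Y181C or Y188L) at 100–300 CCID₅₀, or into mock-infected wells. Viability read by MTT reduction to formazan, measured spectrophotometrically 5 days post-infection. EC₅₀ is the concentration giving 50% protection against virus-induced cytotoxicity.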

[18] = Selectivity index, ratio of CC50 for human MT4 cells to EC50 for HIV1 harboring reverse transcriptase F227L/V106A mutant; format: toxicity; details: read-out: Ratio CC50/EC50; summary of the method: as §1
[19] = tested on: Human immunodeficiency virus 1; experiment: Antiviral activity against HIV1 harboring reverse transcriptase F227L/V106A double mutant infected in human MT4 cells assessed as inhibition of viral replication after 5 days by MTT assay; format: functional, organism-based; details: Human immunodeficiency virus 1, MT4, 120 h
[20] = Selectivity index, ratio of CC50 for human MT4 cells to EC50 for HIV1 harboring reverse transcriptase Y188L mutant; format: toxicity; details: read-out: Ratio CC50/EC50; summary of the method: as §1
[21] = Selectivity index, ratio of CC50 for human MT4 cells to EC50 for HIV1 harboring reverse transcriptase Y181C mutant; format: toxicity; details: read-out: Ratio CC50/EC50; summary of the method: as §1
[22] = tested on: Human immunodeficiency virus 1; experiment: Antiviral activity against HIV1 harboring reverse transcriptase Y181C mutant infected in human MT4 cells assessed as inhibition of viral replication after 5 days by MTT assay; format: functional, organism-based; details: Human immunodeficiency virus 1, MT4, 120 h

| SMILES | EC50 [1] | EC50 [2] | CC50 (MT4) | other results |
| --- | --- | --- | --- | --- |
| Cc1cc(C)c(Oc2cc(Nc3ccc(C#N)cc3)ncc2C(=O)NCc2cn(Cc3ccccc3C#N)nn2)c(C)c1 | > 220000 nM | 39 nM | > 220000 nM | – |
| Cc1cccc(Cn2cc(CNC(=O)c3cnc(Nc4ccc(C#N)cc4)cc3Oc3c(C)cc(C)cc3C)nn2)c1 | > 114000 nM | 106 nM | 114000 nM | selectivity ratio [3]: 1070; selectivity ratio [4]: < 1 |
| Cc1cc(C)c(Oc2cc(Nc3ccc(C#N)cc3)ncc2C(=O)NCc2cn(Cc3cccc(C#N)c3)nn2)c(C)c1 | > 130000 nM | 25 nM | ≥ 130000 nM | – |
| Cc1cc(C)c(Oc2cc(Nc3ccc(C#N)cc3)ncc2C(=O)NCc2cn(Cc3ccccc3C)nn2)c(C)c1 | > 164000 nM | 77 nM | ≥ 164000 nM | – |
| CCOC(=O)CCn1cc(CNC(=O)c2cnc(Nc3ccc(C#N)cc3)cc2Oc2c(C)cc(C)cc2C)nn1 | > 21500 nM | 847 nM | 21500 nM | selectivity ratio [3]: 25; selectivity ratio [4]: < 1 |
| Cc1cc(C)c(Oc2cc(Nc3ccc(C#N)cc3)ncc2C(=O)NCc2cn(Cc3cccc(Cl)c3)nn2)c(C)c1 | > 187000 nM | 104 nM | 187000 nM | selectivity ratio [3]: 1800; selectivity ratio [4]: < 1 |
| Cc1ccc(Cn2cc(CNC(=O)c3cnc(Nc4ccc(C#N)cc4)cc3Oc3c(C)cc(C)cc3C)nn2)cc1 | > 165000 nM | 167 nM | 165000 nM | selectivity ratio [3]: 990; selectivity ratio [4]: < 1 |
| Cc1cc(C)c(Oc2cc(Nc3ccc(C#N)cc3)ncc2C(=O)NCc2cn(Cc3ccc([N+](=O)[O-])cc3)nn2)c(C)c1 | > 140000 nM | 40 nM | ≥ 140000 nM | – |
| COC(=O)Cn1cc(CNC(=O)c2cnc(Nc3ccc(C#N)cc3)cc2Oc2c(C)cc(C)cc2C)nn1 | > 13800 nM | 1770 nM | 13800 nM | selectivity ratio [3]: 8; selectivity ratio [4]: < 1 |
| Cc1cc(C)c(Oc2cc(Nc3ccc(C#N)cc3)ncc2C(=O)NCc2cn(Cc3ccccc3[N+](=O)[O-])nn2)c(C)c1 | > 212000 nM | 57 nM | > 212000 nM | – |
| Cc1cc(C)c(Oc2cc(Nc3ccc(C#N)cc3)ncc2C(=O)NCc2cn(CCC#N)nn2)c(C)c1 | 2310 nM | 20 nM | 40200 nM | Ratio EC50 [5]: 4.5; Ratio EC50 [6]: 53; selectivity ratio [7]: 158; EC50 [8]: 15 nM; EC50 [9]: 250 nM; Ratio EC50 [10]: 12.5; EC50 [11]: 1060 nM; Ratio EC50 [12]: 16.5; Ratio EC50 [13]: 112; Ratio EC50 [14]: 0.8; selectivity ratio [15]: 2630; selectivity ratio [16]: 38; EC50 [17]: 2240 nM; selectivity ratio [18]: 121; EC50 [19]: 330 nM; selectivity ratio [20]: 18; selectivity ratio [21]: 450; EC50 [22]: 89 nM |
| Cc1cc(C)c(Oc2cc(Nc3ccc(C#N)cc3)ncc2C(=O)NCc2cn(Cc3ccccc3F)nn2)c(C)c1 | > 222000 nM | 95 nM | > 222000 nM | – |
| Cc1cc(C)c(Oc2cc(Nc3ccc(C#N)cc3)ncc2C(=O)NCc2cn(Cc3ccccc3Cl)nn2)c(C)c1 | > 188000 nM | 104 nM | ≥ 188000 nM | – |
| Cc1cc(C)c(Oc2cc(Nc3ccc(C#N)cc3)ncc2C(=O)NCc2cn(Cc3cccc(F)c3)nn2)c(C)c1 | > 205000 nM | 79 nM | ≥ 205000 nM | – |
| Cc1cc(C)c(Oc2cc(Nc3ccc(C#N)cc3)ncc2C(=O)NCc2cn(Cc3cccc([N+](=O)[O-])c3)nn2)c(C)c1 | > 156000 nM | 37 nM | ≥ 156000 nM | – |
| CCOC(=O)Cn1cc(CNC(=O)c2cnc(Nc3ccc(C#N)cc3)cc2Oc2c(C)cc(C)cc2C)nn1 | > 9530 nM | 653 nM | 9530 nM | selectivity ratio [3]: 15; selectivity ratio [4]: < 1 |
| Cc1cc(C)c(Oc2cc(Nc3ccc(C#N)cc3)ncc2C(=O)NCc2cn(Cc3ccc(Cl)cc3)nn2)c(C)c1 | > 120000 nM | 194 nM | ≥ 120000 nM | – |
| Cc1cc(C)c(Oc2cc(Nc3ccc(C#N)cc3)ncc2C(=O)NCc2cn(Cc3ccc(F)cc3)nn2)c(C)c1 | > 153000 nM | 74 nM | ≥ 153000 nM | – |
| CC(C)Nc1cccnc1N1CCN(C(=O)c2cc3cc(NS(C)(=O)=O)ccc3[nH]2)CC1 [DELAVIRDINE] | – | 38 nM | – | Ratio EC50 [5]: 64.7; Ratio EC50 [6]: 66.8; EC50 [8]: 51 nM; EC50 [9]: 3000 nM; Ratio EC50 [10]: 78.9; EC50 [11]: 2540 nM; Ratio EC50 [12]: 59.7; Ratio EC50 [13]: 22.1; Ratio EC50 [14]: 1.3; EC50 [17]: 840 nM; EC50 [19]: 2270 nM; EC50 [22]: 2460 nM |
| Cc1cc(C#N)cc(C)c1Oc1nc(Nc2ccc(C#N)cc2)nc(N)c1Br [ETRAVIRINE] | – | – | – | EC50 [17]: 11 nM; EC50 [19]: 5 nM |
| Cc1cn([C@H]2C[C@H](N=[N+]=[N-])[C@@H](CO)O2)c(=O)[nH]c1=O [ZIDOVUDINE] | 11 nM | – | > 7480 nM | EC50 [9]: 8 nM; EC50 [11]: 5 nM |

Source: ChEMBL document CHEMBL4152200, “Targeting the entrance channel of NNIBP: Discovery of diarylnicotinamide 1,4-disubstituted 1,2,3-triazoles as novel HIV-1 NNRTIs with high potency against wild-type and E138K mutant virus” (Eur J Med Chem, 2018)
